IC50 data for 18 molecules are collected here from ChEMBL document CHEMBL1154935, “Design, synthesis, evaluation and QSAR analysis of N(1)-substituted norcymserine derivatives as selective butyrylcholinesterase inhibitors” (Bioorg Med Chem Lett, 2010).

One assay has as its target T1, Acetylcholinesterase (Mus musculus, UniProt P21836).
T1 sequence (P21836 whole entry): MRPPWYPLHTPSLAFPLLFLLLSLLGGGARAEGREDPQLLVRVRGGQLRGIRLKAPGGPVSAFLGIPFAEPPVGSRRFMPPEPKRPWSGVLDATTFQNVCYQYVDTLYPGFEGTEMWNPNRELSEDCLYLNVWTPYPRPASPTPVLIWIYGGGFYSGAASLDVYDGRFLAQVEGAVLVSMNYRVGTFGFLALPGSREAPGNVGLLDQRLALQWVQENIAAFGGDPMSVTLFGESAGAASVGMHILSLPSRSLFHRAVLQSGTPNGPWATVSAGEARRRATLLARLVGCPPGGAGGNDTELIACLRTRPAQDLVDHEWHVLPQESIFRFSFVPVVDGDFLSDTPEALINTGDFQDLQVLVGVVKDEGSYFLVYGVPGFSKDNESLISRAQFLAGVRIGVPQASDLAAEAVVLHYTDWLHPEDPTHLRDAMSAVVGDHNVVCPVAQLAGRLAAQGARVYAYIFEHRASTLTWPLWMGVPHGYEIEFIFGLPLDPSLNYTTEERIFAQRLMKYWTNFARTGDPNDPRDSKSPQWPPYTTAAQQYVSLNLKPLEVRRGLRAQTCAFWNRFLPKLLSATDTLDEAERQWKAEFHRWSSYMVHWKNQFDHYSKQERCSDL
Kind of assay: Inhibition of mouse brain AChE after 1 hr by modified Ellman's colorimetric method. The method, boiled down: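 Enzyme source was a mouse brain extract. Inhibitor was preincubated with enzyme for 1 h at 37 °C, then acetylthiocholine was added together with DTNB. Absorbance at 415 nm was read at 2 min intervals. Activity was taken as percent of the DMSO solvent control. Seven concentrations were tested, and IC50 came from nonlinear regression of a sigmoidal dose-response curve.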
Background: In Ellman's method for cholinesterases, released thiocholine reacts with DTNB.

A further assay has as its target Cholinesterase (Mus musculus, UniProt Q03311). Kind of assay: Inhibition of mouse serum BChE after 1 hr by modified Ellman's colorimetric method. The method, boiled down:
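Enzyme source was a mouse serum extract. Inhibitor was preincubated with enzyme for 1 h at 37 °C, then butyrylthiocholine was added together with DTNB. Absorbance at 415 nm was read at 2 min intervals. Activity was taken as percent of the DMSO solvent control. Seven concentrations were tested, and IC50 came from nonlinear regression of a sigmoidal dose-response curve.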

The structures appear in SMILES notation.

Chain of Cholinesterase (Q03311 whole entry): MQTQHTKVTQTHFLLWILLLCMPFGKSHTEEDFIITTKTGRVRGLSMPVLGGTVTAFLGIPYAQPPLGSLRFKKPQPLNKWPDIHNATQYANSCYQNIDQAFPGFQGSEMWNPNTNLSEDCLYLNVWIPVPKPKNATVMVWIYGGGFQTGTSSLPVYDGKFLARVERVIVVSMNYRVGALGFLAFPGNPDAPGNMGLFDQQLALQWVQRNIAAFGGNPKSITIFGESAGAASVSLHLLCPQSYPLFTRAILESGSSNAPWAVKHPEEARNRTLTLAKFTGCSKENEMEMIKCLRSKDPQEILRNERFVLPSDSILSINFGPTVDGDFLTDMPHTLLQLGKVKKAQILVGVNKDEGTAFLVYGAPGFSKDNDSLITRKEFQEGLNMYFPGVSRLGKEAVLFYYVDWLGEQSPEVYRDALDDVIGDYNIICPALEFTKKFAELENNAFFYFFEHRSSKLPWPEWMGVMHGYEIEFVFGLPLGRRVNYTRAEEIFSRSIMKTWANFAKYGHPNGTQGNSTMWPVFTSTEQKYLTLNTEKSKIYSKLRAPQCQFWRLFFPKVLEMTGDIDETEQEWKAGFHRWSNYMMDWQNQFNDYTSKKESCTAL

Regarding `CC(C)c1ccc(NC(=O)Oc2ccc3c(c2)[C@]2(C)CCN(CCCc4ccccc4)[C@@H]2N3C)cc1`, the results for the IC50 against Acetylcholinesterase and at Cholinesterase were greater than 100000 nM and 510 nM, respectively. On the same counts, the results for `CC(C)c1ccc(NC(=O)Oc2ccc3c(c2)[C@]2(C)CCN(CC(c4ccccc4)c4ccccc4)[C@@H]2N3C)cc1` are greater than 100000 nM and 10000 nM. On the same counts, the results for `CC(C)c1ccc(NC(=O)Oc2ccc3c(c2)[C@]2(C)CCN(CCc4ccccn4)[C@@H]2N3C)cc1` are 4200 nM and 160 nM. On the same counts, the results for `CC(C)c1ccc(NC(=O)Oc2ccc3c(c2)[C@]2(C)CCN(C(Cc4ccccc4)c4ccccc4)[C@@H]2N3C)cc1` (stereo not given in full) are greater than 100000 nM and 15000 nM. As to `CC(C)c1ccc(CCN2CC[C@@]3(C)c4cc(OC(=O)Nc5ccc(C(C)C)cc5)ccc4N(C)[C@@H]23)cc1`, the half-maximal inhibitory concentration (IC50) is greater than 100000 nM against Acetylcholinesterase and 3300 nM on Cholinesterase.

As for `CC(C)c1ccc(NC(=O)Oc2ccc3c(c2)[C@]2(C)CCN(CCc4ccc(F)cc4)[C@@H]2N3C)cc1`, the figures for the IC50 against Acetylcholinesterase and on Cholinesterase were greater than 100000 nM and 500 nM, respectively. For `CC(C)c1ccc(NC(=O)Oc2ccc3c(c2)[C@]2(C)CCN(CCc4cccnc4)[C@@H]2N3C)cc1`, in that order: greater than 100000 nM and 180 nM. On the same counts, the results for `CC(C)c1ccc(NC(=O)Oc2ccc3c(c2)[C@]2(C)CCN(C)[C@@H]2N3C)cc1` [4-ISOPROPYLPHENSERINE] are 8400 nM and 240 nM.

On to `CC(C)c1ccc(NC(=O)Oc2ccc3c(c2)[C@]2(C)CCN(CCCCc4ccccc4)[C@@H]2N3C)cc1`, for which the IC50 against Acetylcholinesterase is greater than 100000 nM; on Cholinesterase, 550 nM. For `CC(C)c1ccc(NC(=O)Oc2ccc3c(c2)[C@]2(C)CCN(CCc4ccc(Cl)cc4)[C@@H]2N3C)cc1`, in that order: greater than 100000 nM and 500 nM.

Turning to `CC(C)c1ccc(NC(=O)Oc2ccc3c(c2)[C@]2(C)CCN(CCc4ccncc4)[C@@H]2N3C)cc1`, the IC50 amounted to 23000 nM on Acetylcholinesterase and 170 nM against Cholinesterase.

Regarding `CC(C)c1ccc(NC(=O)Oc2ccc3c(c2)[C@]2(C)CCN(CCc4ccccc4)[C@@H]2N3C)cc1` [PHENETHYLCYMSERINE], the IC50 against Acetylcholinesterase is greater than 100000 nM. As for `CC(C)c1ccc(NC(=O)Oc2ccc3c(c2)[C@]2(C)CCN(CCN4CCCCC4)[C@@H]2N3C)cc1`, the IC50 on Acetylcholinesterase is 3500 nM; against Cholinesterase it was 170 nM. On the same counts, the results for `CC(C)c1ccc(NC(=O)Oc2ccc3c(c2)[C@]2(C)CCN(CCc4ccc(Cl)cc4Cl)[C@@H]2N3C)cc1` are greater than 100000 nM and 2600 nM. On the same counts, the results for `Cc1ccc(CCN2CC[C@@]3(C)c4cc(OC(=O)Nc5ccc(C(C)C)cc5)ccc4N(C)[C@@H]23)c(C)c1` are greater than 100000 nM and 1100 nM. For `CC(C)c1ccc(NC(=O)Oc2ccc3c(c2)[C@]2(C)CCN(Cc4ccccc4)[C@@H]2N3C)cc1`, in that order: greater than 100000 nM and 510 nM.

As for `Cc1ccc(CCN2CC[C@@]3(C)c4cc(OC(=O)Nc5ccc(C(C)C)cc5)ccc4N(C)[C@@H]23)cc1`, the IC50 against Acetylcholinesterase is greater than 100000 nM; on Cholinesterase, 730 nM. For `CC(C)c1ccc(NC(=O)Oc2ccc3c(c2)[C@]2(C)CCN(CC(C)c4ccccc4)[C@@H]2N3C)cc1` (stereo not given in full), in that order: greater than 100000 nM and 720 nM.

As usually defined, the IC50 is the concentration that inhibits the measured activity by half. Low readings indicate greater potency in that assay, high ones weaker potency in that assay.
